Compound activity deposited in PubChem BioAssay by several laboratories.
bCat KO growth – beta-catenin-lacking colon tumor cell growth suppression; HCT116 beta-catenin knockout viability, CellTiter-Glo, 60 h; active compounds read low; 1.5% of 140,000 active; viability, % at 10 µM; AID 818;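 active = viability at or under a set limit, the compound median less 4 SD, cut at about 6% in these data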
PTEN del growth – PTEN-deleted cell growth suppression | HCT116 PTEN-null viability, CellTiter-Glo, 60 h; active compounds read low | viability, % at 10 µM | 1.2% of 140,000 active;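 active = viability at or below a set limit, 4 SD under the median of all tested compounds, cut at about 3.7% in these data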;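 note: PTEN knockout HCT116 line with beta catenin targeted HCT116 as companion control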
PMI act – activators of human phosphomannose isomerase; 0.005% of 190,000 active; P34949; AID 1214; activation factor at 20 µM; purified human PMI, coupled resazurin fluorescence, 20 min; active compounds read high; 1 = vehicle control, 0 substrate-free wells;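 active = activation factor of 2 or more at 20 µM, relative to plate controls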
Target sequence (P34949 whole entry, looked up): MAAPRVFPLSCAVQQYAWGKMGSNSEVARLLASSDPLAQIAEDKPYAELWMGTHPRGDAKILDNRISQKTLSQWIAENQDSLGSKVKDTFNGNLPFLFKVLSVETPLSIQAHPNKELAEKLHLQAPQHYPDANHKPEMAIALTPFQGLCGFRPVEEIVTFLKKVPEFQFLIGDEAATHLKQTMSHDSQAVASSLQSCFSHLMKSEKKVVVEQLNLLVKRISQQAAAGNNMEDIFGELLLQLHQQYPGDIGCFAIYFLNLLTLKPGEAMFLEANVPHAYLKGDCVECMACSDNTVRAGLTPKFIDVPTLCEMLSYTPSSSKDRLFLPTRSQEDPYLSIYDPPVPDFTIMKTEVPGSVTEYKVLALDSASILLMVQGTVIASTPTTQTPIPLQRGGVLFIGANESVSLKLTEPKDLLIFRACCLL
PMI act satM6P – increases human PMI activity with near-saturating mannose 6-phosphate; P34949; AID 1216; coupled PMI enzyme assay, resazurin fluorescence, 20 min; active compounds read high; 1 = untreated enzyme, 0 = substrate-free blank; 0.34% of 190,000 active; activation factor at 20 µM;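 active = activation factor of 2 or more at 20 µM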
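Test system: human phosphomannose isomerase with PGI, G6PDH, diaphorase coupling enzymes / Doses: 20 µM compound, 1% DMSO / Times: enzyme reaction with compound 20 min at room temperature / Measured by: Diaphorase-driven resazurin-to-resorufin fluorescence, excitation 544, emission 590 nm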
L major viab – Leishmania major promastigote growth inhibition; 9% of 200,000 active; Leishmania major promastigotes, resazurin fluorescence viability; AID 1063; inhibition, % at 10 µM; in the data active = inhibition above about 50%;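 note: promastigotes grown with compound for 44 hours at 28 °C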
Of the large screens only hits and unclear results are named; the others gave an inactive call. In the library only some 9.6% were active in any assay of this set; here they are far more common.

Cc1ccc(NC(=O)NCc2ccccn2)cc1	none (no result: bCat KO growth, PTEN del growth)
O=C(COc1ccccc1)NCC(=O)N/N=C/c1cc(Br)ccc1OCc1ccccc1	none
CCOC(=O)N1CCC(N2Cc3cccc(C(=O)N4CCN(c5cccc(Cl)c5)CC4)c3C2=O)CC1	none (no result: bCat KO growth, PTEN del growth)
CCn1c(C(=O)NCCCN2CCc3ccccc3C2)cc2sccc21	L major viab 91.2
Cc1cccc(OCCCN2C(=O)C(=O)c3cc(C)ccc32)c1	none (no result: bCat KO growth, PTEN del growth, PMI act, PMI act satM6P)
COc1cc(CN2CCC(C(=O)N3CCCC(C)C3)CC2)cc(OC)c1O (stereo unspecified)	none
S=C(NCCN1CCOCC1)Nc1ccc(Cl)cc1Cl	L major viab 95.6
Fc1ccccc1NC(=S)N1CCN(c2ccccn2)CC1	none
NCCc1nnc(SCc2ccc(F)cc2)o1	none
COc1ccc(-c2cc(-c3ccccc3O)[nH]n2)cc1	L major viab 99
O=C(NCc1n[nH]c(=S)n1-c1ccc(Br)cc1)c1cccs1	none (no result: bCat KO growth, PTEN del growth)
Cn1c(CC(=O)NCCO)c(Sc2ccccc2)c2ccccc21	none
Cc1cc(C)nc(NC2=NCC(=O)N2CCc2c[nH]c3ccccc23)n1	none
O=C(CSc1ccc(-c2ccncc2)nn1)N1CCCC1	none (no result: bCat KO growth, PTEN del growth)
CCCCN(CCCC)c1nc2ccccc2nc1C(C#N)C(=O)NCCCOC (stereo unspecified)	none
CCOC(=O)C1(Cc2cccc(OC)c2)CCN(CC2CC=CCC2)CC1 (stereo unspecified)	L major viab 92 (no result: bCat KO growth, PTEN del growth)
COc1ccc(-c2nnn(CC(=O)Nc3sc4c(c3C#N)CCCC4)n2)cc1	none
CCOc1ccccc1NC(=O)/C(C#N)=C/c1c(C)nn(-c2ccc(F)cc2)c1Cl	L major viab 73
Cc1ccc2[nH]c(O)c(N=NC(=O)CCc3ccccc3)c2c1Br	none
O=C(CCNc1ccc(F)cc1)c1cccc([N+](=O)[O-])c1	L major viab 97
Cc1ccccc1OCCOc1ccccc1C=C(C#N)C#N	L major viab 78
O=C(O)c1cccnc1Sc1ccc(Cl)cc1	none (no result: bCat KO growth, PTEN del growth)
Clc1ccc(CN2C3=NCCCN3c3ccccc32)cc1Cl	L major viab 51 (no result: bCat KO growth, PTEN del growth)
c1ccc(-c2nc3ccccn3c2NC2CCCC2)nc1	L major viab 100.3 (no result: bCat KO growth, PTEN del growth)
COc1ccc(S(=O)(=O)NCC(c2cccnc2)N2CCN(C)CC2)cc1C (stereo unspecified)	none
CC1(C)CC(N2CCOCC2)=CC(=[N+]2CCOCC2)C1	none (no result: bCat KO growth, PTEN del growth)
C=CCn1c(SCC(=O)NC2CC2)nc2sc(CC)cc2c1=O	L major viab 58 (no result: bCat KO growth, PTEN del growth)
CN(C)CCCN(C(=O)CCOc1ccccc1)c1nc2ccc(F)cc2s1	L major viab 93 (no result: bCat KO growth, PTEN del growth)
Cc1oc(-c2cc(F)ccc2F)nc1CN1CCCN(C(=O)c2ccco2)CC1	none (no result: bCat KO growth, PTEN del growth)
Cc1cc(C(=O)CSc2nc3ccccc3[nH]2)c(C)n1Cc1ccco1	L major viab 94.5
CCSc1nc2ccc(N3C(=O)C4C5C=CC(C5)C4C3=O)cc2s1 (stereo unspecified)	none
CC(C)(C=O)C1=CC(=O)c2ccccc2C1=O	bCat KO growth 1.3, PTEN del growth 1.7, L major viab 55.6
Cc1ccc2c(c1)[C@@H]1CN(C)CC[C@@H]1N2S(=O)(=O)c1ccc([N+](=O)[O-])cc1	none
CN1CCN(C(=S)NC(=O)c2ccc(Cl)cc2)CC1	none (no result: bCat KO growth, PTEN del growth)
CCCCOc1ccc(C(=O)C(CN2CCOCC2)c2ccccc2)cc1 (stereo unspecified)	bCat KO growth 1.9, PTEN del growth 2.0, L major viab 100.5
CC(=O)c1ccc(N2CCN(C(=O)CCCn3c(=S)[nH]c4cc5c(cc4c3=O)OCO5)CC2)cc1	none
CCc1ccccc1NC(=O)CSc1nc2n[nH]c(C)c2c(=N)n1-c1cccc(OC)c1	L major viab 90.1
CCC(c1nnnn1C1CCCC1)N(Cc1cccs1)Cc1cc2cc(C)ccc2[nH]c1=O (stereo unspecified)	bCat KO growth 4.0, PTEN del growth 3.0, L major viab 63
CCN(CC)S(=O)(=O)c1cccc(C(=O)Nc2cc(C)cc(C)c2)c1	none
CSc1ccc(CNc2ccccn2)cc1	none
CCOc1ccc(NC(=O)C2CC(=O)N(C(C)C)C2)cc1 (stereo unspecified)	none
Cc1ccc(CNC(=O)CCS(=O)(=O)c2cccc3nonc23)cc1	none
O=C(c1ccc(F)cc1)N1CCN(C2CCC(c3ccccc3)CC2)CC1 (stereo unspecified)	L major viab 92 (no result: bCat KO growth, PTEN del growth)
COc1ccc(CCNC(=O)C2CCN(S(=O)(=O)c3cnc[nH]3)CC2)cc1OC	none
CCOC(=O)C1CCN(CCC(=O)Nc2cccc(Cl)c2C)CC1	L major viab 94
CCCc1[nH]nc2c1C(c1ccccc1OCC)C(C#N)=C(N)O2 (stereo unspecified)	L major viab 54
Cc1cc(C)cc(NS(=O)(=O)c2ccc3c(c2)c(=O)n(C)c(=O)n3C)c1	L major viab 97
O=C(NCCc1nc2ccccc2[nH]1)c1cccc(Br)c1	none (no result: bCat KO growth, PTEN del growth)
Cc1ccc(NC(=S)NCC(C)CSc2ccc(Cl)cc2)cc1 (stereo unspecified)	L major viab 59 (no result: bCat KO growth, PTEN del growth)
O=S(=O)(Nc1ccc2c(c1)nc1n2CCN(Cc2ccccc2)C1)c1ccc(F)cc1	PMI act satM6P 2.1, L major viab 100.3
Cc1ccc(C)c(NC(=O)C(=O)NCc2ccccn2)c1	L major viab 64.3
O=C(O)c1cccc(NC(=O)c2ccc(S(=O)(=O)c3ccccc3)cc2)c1	none
COc1ccc(-c2nc(-c3ccccc3)ncc2S(C)(=O)=O)cc1	none (no result: bCat KO growth, PTEN del growth)
O=C(Nc1ccc(Cl)c(Cl)c1)Nc1ccc(Br)cc1F	bCat KO growth 4.9
CC(O)CNCCCCOc1ccc(OCc2ccccc2)cc1 (stereo unspecified)	L major viab 96.9 (no result: bCat KO growth, PTEN del growth)
COc1cc(OC)cc(-c2nnc(SCc3c(F)cccc3Cl)o2)c1	none
Cc1[nH]nc2c1C(c1cccs1)C1=C(CC(C)(C)CC1=O)N2 (stereo unspecified)	none (no result: bCat KO growth, PTEN del growth)
CCCCc1ccc(S(=O)(=O)Nc2cc(C)on2)cc1	none
